Key:
[1] = molecular target: T1, Replicase polyprotein 1ab (Severe acute respiratory syndrome coronavirus 2, UniProt P0DTD1); assay: Inhibition of SARS-CoV-2 3CL protease using Dabcyl-KNSTLQSGLRKE-Edan as substrate incubated for 30 mins and measured by FRET assay
Outline: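 Recombinant SARS-CoV-2 3CLpro, expressed and purified in-house, at 4 μg/mL final. Preincubated with compound (in DMSO) for 30 min at 37 °C in 0.1 M PBS pH 7.4 with 1 mM EDTA. Mean ± SD of at least three independent experiments.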

[2] = molecular target: Replicase polyprotein 1ab (Severe acute respiratory syndrome-related coronavirus, UniProt P0C6X7); assay: Inhibition of SARS-CoV 3CL protease using Dabcyl-KNSTLQSGLRKE-Edan as substrate incubated for 30 mins and measured by FRET assay
Outline: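 SARS-CoV 3CLpro, expressed and purified in-house like the SARS-CoV-2 enzyme, at 30 μg/mL final. Preincubated with compound for 30 min at 37 °C in 0.1 M PBS pH 7.4 with 1 mM EDTA. Mean ± SD of at least three independent runs.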

[3] = Metabolic stability in human liver microsomes assessed as UGT-mediated metabolism at 20 uM and measured as half-life by LC-UV analysis; format: ADME, Microsome
Outline: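 Phase II: compound 20 μM with HLMs 0.2 mg/mL in 50 mM Tris-HCl pH 7.4 with 5 mM MgCl₂. After 3 min at 37 °C, started with 2 mM UDPGA. Quenched with cold acetonitrile at 0–90 min, centrifuged, supernatant analysed by LC-UV for half-life. 7-Hydroxycoumarin was the reference substrate.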

[4] = molecular target: T1, Replicase polyprotein 1ab; assay: Mixed type inhibition of SARS-CoV-2 3CL protease using Dabcyl-KNSTLQSGLRKE-Edan as substrate incubated for 30 mins and measured by Lineweaver-Burk plot analysis
[5] = Metabolic stability in human liver microsomes assessed as CYP-mediated metabolism at 20 uM and measured as half-life by LC-UV analysis; format: ADME, Microsome
[6] = Stability of the compound in simulated gastric fluid; format: ADME; details: simulated gi fluid
Outline: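 Simulated gastric fluid: pepsin 400 mg and 656 μL 1 M HCl in 40 mL water. Analyte 20 μM in SGF at 37 °C, sampled 0–90 min. Quenched with equal volume cold acetonitrile, centrifuged (20,000×g, 4 °C, 30 min), analysed by LC-UV.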

[7] = Stability in human plasma measured by LC-UV analysis; format: ADME, cell-free
Outline: (§1)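 Incubated at 37 °C in 100 mM PBS pH 7.4, as printed for the human plasma stability test. Sampled at 0, 15, 30 min and 1–12 h; proteins precipitated with cold acetonitrile. Centrifuged at 20,000×g, 4 °C, 30 min; supernatant analysed by LC-UV.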

[8] = Stability in human plasma assessed as half-life measured by LC-UV analysis; format: ADME, cell-free; outline: as §1

| Structure (SMILES) | IC50 [1] | also measured |
| --- | --- | --- |
| OCC1Cc2c(-c3ccc(F)cn3)cccc2-c2c(O)ccc(-c3ccc(Br)cc3)c21 (stereo not given) | 5.39 µM |  |
| CC(=O)OCC1Cc2c(-c3ccc(C#N)cn3)cccc2-c2c(O)ccc(-c3ccc(Br)cc3)c21 (stereo not given) | 2.78 µM | IC50 [2]: 7.12 µM |
| OCC1Cc2c(-c3ccc(Cl)cn3)cccc2-c2c(O)ccc(-c3ccc(Br)cc3)c21 (stereo not given) | 4.71 µM | IC50 [2]: 10.5 µM |
| CC(=O)OCC1Cc2c(-c3ccc(N(C)C)cn3)cccc2-c2c(O)ccc(-c3ccc(Br)cc3)c21 (stereo not given) | 3.66 µM | IC50 [2]: 5.92 µM |
| CC(=O)OCC1Cc2c(-c3cc(-c4ccccc4)ccn3)cccc2-c2c(O)ccc(C)c21 (stereo not given) | 5.65 µM |  |
| CC(=O)OCC1Cc2c(-c3ccccn3)cccc2-c2c(O)ccc(Cc3ccccc3)c21 (stereo not given) | 11.4 µM |  |
| CCc1ccc(O)c2c1C(COC(C)=O)Cc1c(-c3ccccn3)cccc1-2 (stereo not given) | 33.1 µM |  |
| CC(=O)OCC1Cc2c(-c3ccc(C)cn3)cccc2-c2c(O)ccc(-c3ccc(Br)cc3)c21 (stereo not given) | 5.25 µM |  |
| CC(=O)OCC1Cc2c(-c3ccc(S(C)(=O)=O)cn3)cccc2-c2c(O)ccc(-c3ccc(Br)cc3)c21 (stereo not given) | 6.65 µM |  |
| CC(=O)OCC1Cc2c(-c3ccccn3)ccc(Br)c2-c2c(O)ccc(C)c21 (stereo not given) | > 100 µM |  |
| CC(=O)OCC1Cc2c(ccc(C)c2-c2ccccn2)-c2c(O)ccc(C)c21 (stereo not given) | 53.8 µM |  |
| CC(=O)OCC1Cc2c(-c3ccccn3)cccc2-c2c(O)ccc(C)c21 (stereo not given) | 61.2 µM |  |
| OCC1Cc2c(-c3cc(-c4ccccc4)ccn3)cccc2-c2c(O)ccc(-c3ccc(Br)cc3)c21 (stereo not given) | 1.55 µM | t1/2 [3]: > 1.5 h; Ki [4]: 6.09 µM; t1/2 [5]: > 1.5 h; IC50 [2]: 5.35 µM; Stability [6]: Stable; Stability [7]: Stable |
| CC(=O)OCC1Cc2c(-c3cc(-c4ccccc4)ccn3)cccc2-c2c(O)ccc(-c3ccc(Br)cc3)c21 (stereo not given) | 2.46 µM | IC50 [2]: 17.7 µM |
| CC(=O)OCC1Cc2c(-c3ccc(Br)cn3)cccc2-c2c(O)ccc(C)c21 (stereo not given) | 18.5 µM |  |
| CC(=O)OCC1Cc2c(-c3ccc(Cl)cn3)cccc2-c2c(O)ccc(C)c21 (stereo not given) | 35.8 µM |  |
| CC(=O)OCC1Cc2c(-c3ccccn3)cc(C)cc2-c2c(O)ccc(C)c21 (stereo not given) | 57.7 µM |  |
| N#Cc1ccc(-c2cccc3c2CC(CO)c2c(-c4ccc(Br)cc4)ccc(O)c2-3)nc1 (stereo not given) | 10.7 µM |  |
| CC(=O)OCC1Cc2c(-c3ccc(Br)cn3)cccc2-c2c(O)ccc(-c3ccc(Br)cc3)c21 (stereo not given) | 6.73 µM |  |
| COc1ccc(-c2ccccn2)c2c1-c1c(O)ccc(C)c1C(COC(C)=O)C2 (stereo not given) | > 100 µM |  |
| CC(=O)OCC1Cc2c(-c3cc(N4CCOCC4)ccn3)cccc2-c2c(O)ccc(-c3ccc(Br)cc3)c21 (stereo not given) | 7.39 µM |  |
| CC(=O)OCC1Cc2c(-c3cc(C)ccn3)cccc2-c2c(O)ccc(C)c21 (stereo not given) | 68.2 µM |  |
| CC(=O)OCC1Cc2c(-c3ccccn3)ccc(F)c2-c2c(O)ccc(C)c21 (stereo not given) | > 100 µM |  |
| CC(=O)OCC1Cc2c(-c3ccc(-c4ccccc4)cn3)cccc2-c2c(O)ccc(-c3ccc(Br)cc3)c21 (stereo not given) | 8.28 µM |  |
| CC(=O)OCC1Cc2c(cccc2-n2cccn2)-c2c(O)ccc(C)c21 (stereo not given) | > 100 µM |  |
| CC(=O)OCC1Cc2c(-c3ccccn3)cccc2-c2c(O)ccc(-c3ccc(Br)cc3)c21 (stereo not given) | 6.44 µM |  |
| O=c1ccc2ccc(O)cc2o1 [UMBELLIFERONE] |  | t1/2 [3]: 0.2588 h |

| Structure (SMILES) | IC50 [1] | also measured |
| --- | --- | --- |
| CC(=O)OCC1Cc2c(-c3ccc(C(C)=O)cn3)cccc2-c2c(O)ccc(-c3ccc(Br)cc3)c21 (stereo not given) | 5.83 µM |  |
| CC(=O)OCC1Cc2c(-c3ncccc3C)cccc2-c2c(O)ccc(C)c21 (stereo not given) | 58.9 µM |  |
| C=CCn1cnc2c(-c3cccc4c3CC(COC(C)=O)c3c(C)ccc(O)c3-4)ncnc21 (stereo not given) | > 100 µM |  |
| CC(=O)OCC1Cc2c(-c3cc(N4CCCC4)ccn3)cccc2-c2c(O)ccc(-c3ccc(Br)cc3)c21 (stereo not given) | 11.2 µM |  |
| CC(=O)OCC1Cc2c(-c3ccc(F)cn3)cccc2-c2c(O)ccc(-c3ccc(Br)cc3)c21 (stereo not given) | 4.29 µM | IC50 [2]: 7.81 µM |
| CC(=O)OCC1Cc2c(-c3ccccn3)cccc2-c2c(O)ccc(C(C)C)c21 (stereo not given) | 29.5 µM |  |
| CC(=O)OCC1Cc2c(-c3ccc(C=O)cn3)cccc2-c2c(O)ccc(-c3ccc(Br)cc3)c21 (stereo not given) | 8.89 µM |  |
| CC(=O)OCC1Cc2c(-c3cc(Cl)ccn3)cccc2-c2c(O)ccc(-c3ccc(Br)cc3)c21 (stereo not given) | 4.79 µM | IC50 [2]: 5.44 µM |
| CC(=O)OCC1Cc2c(-c3cc(-c4ccccc4)ccn3)cccc2-c2c(O)ccc(C3CCCCC3)c21 (stereo not given) | 8.54 µM |  |
| CC(=O)OCC1Cc2c(-c3ccc(NCc4ccccc4)cn3)cccc2-c2c(O)ccc(-c3ccc(Br)cc3)c21 (stereo not given) | 3.31 µM | IC50 [2]: 5.79 µM |
| O=Cc1ccnc(-c2cccc3c2CC(CO)c2c(-c4ccc(Br)cc4)ccc(O)c2-3)c1 (stereo not given) | 1.81 µM | t1/2 [8]: 8.97 h; t1/2 [3]: 81.88 h; Ki [4]: 7.64 µM; t1/2 [5]: 32.09 h; IC50 [2]: 5.32 µM; Stability [6]: Stable |
| CC(=O)OCC1Cc2c(-c3ccc(Cl)cn3)cccc2-c2c(O)ccc(-c3ccc(Br)cc3)c21 (stereo not given) | 2.72 µM | IC50 [2]: 4.06 µM |
| CC(=O)OCC1Cc2c(-c3ccccn3)ccc(Cl)c2-c2c(O)ccc(C)c21 (stereo not given) | 85.6 µM |  |
| CC(=O)OCC1Cc2c(-c3ncccn3)cccc2-c2c(O)ccc(C)c21 (stereo not given) | > 100 µM |  |
| CC(=O)OCC1Cc2c(-c3cc(C=O)ccn3)cccc2-c2c(O)ccc(-c3ccc(Br)cc3)c21 (stereo not given) | 3.32 µM | IC50 [2]: 3.2 µM |
| CC(=O)OCC1Cc2c(-c3cc(C#N)ccn3)cccc2-c2c(O)ccc(-c3ccc(Br)cc3)c21 (stereo not given) | 10.3 µM |  |
| CC(=O)OCC1Cc2c(cccc2-c2nccc3ccccc23)-c2c(O)ccc(C)c21 (stereo not given) | 14.2 µM |  |
| CC(=O)OCC1Cc2c(-c3ccc4ccccc4n3)cccc2-c2c(O)ccc(C)c21 (stereo not given) | 13.8 µM |  |
| CC(=O)OCC1Cc2c(-c3ccncn3)cccc2-c2c(O)ccc(C)c21 (stereo not given) | > 100 µM |  |
| CC(=O)OCC1Cc2c(-c3cc4ccccc4cn3)cccc2-c2c(O)ccc(C)c21 (stereo not given) | 12 µM |  |
| CC(=O)OCC1Cc2c(-c3ccccn3)cccc2-c2c(O)ccc(-c3ccc(C#N)cc3)c21 (stereo not given) | 19.3 µM |  |
| C[C@]12CC[C@H]3[C@@H](CCC4=CC(=O)CC[C@@]43C)[C@@H]1CC[C@@H]2O [TESTOSTERONE] |  | t1/2 [5]: 0.4603 h |
| CC(=O)OCC1Cc2c(cccc2-c2ncnc3c2ncn3CC2CC2)-c2c(O)ccc(C)c21 (stereo not given) | > 100 µM |  |
| CC(=O)OCC1Cc2c(-c3ccccn3)ccc(C)c2-c2c(O)ccc(C)c21 (stereo not given) | > 100 µM |  |
| CC(=O)OCC1Cc2c(-c3cc(C)ccn3)cccc2-c2c(O)ccc(-c3ccc(Br)cc3)c21 (stereo not given) | 9.82 µM |  |
| CC(=O)OCC1Cc2c(-c3ccccn3)cccc2-c2c(O)ccc(C3CCCCC3)c21 (stereo not given) | 9.06 µM |  |
| CC(=O)OCC1Cc2c(-c3ccc(F)cn3)cccc2-c2c(O)ccc(C)c21 (stereo not given) | 66.8 µM |  |

From ChEMBL document CHEMBL5154667, “Discovery of 9,10-dihydrophenanthrene derivatives as SARS-CoV-2 3CLpro inhibitors for treating COVID-19” (Eur J Med Chem, 2022)
